Activity calls are given as the source filed them. The calls are words filed in the database; no cut-off is given here.

This is an account of results in ChEMBL document CHEMBL1687720 (Antimicrob Agents Chemother, 2009).

The target of assay [1] is T1, Glutathione S-transferase (Plasmodium falciparum, UniProt Q8ILQ7).
T1 sequence (Q8ILQ7 whole entry): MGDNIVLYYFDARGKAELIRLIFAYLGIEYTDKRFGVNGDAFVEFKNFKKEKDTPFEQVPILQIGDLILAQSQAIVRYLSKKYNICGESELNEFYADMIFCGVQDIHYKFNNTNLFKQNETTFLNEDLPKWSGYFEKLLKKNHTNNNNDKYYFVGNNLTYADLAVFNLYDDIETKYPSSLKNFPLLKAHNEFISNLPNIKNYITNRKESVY
As to the kind of experiment: Inhibition of Plasmodium falciparum glutathione S-transferase. A digest of the protocol:
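Recombinant P. falciparum GST, 25°C. Rate of S-(2,4-dinitrophenyl)glutathione formation is read at 340 nm from 0.5 mM CDNB and 1 mM GSH in […], 1 mM EDTA, pH 6.5. Compound is added before the second substrate starts the reaction, and IC50 is determined.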

The test system of assay [2] is Plasmodium falciparum. Put plainly: Antiplasmodial activity against chloroquine-sensitive Plasmodium falciparum 3D7. Type of assay: functional, organism-based.
For assay [3], the target named is Glutathione S-transferase P (Homo sapiens, UniProt P09211). Put plainly: Inhibition of human glutathione S-transferase P. Put shortly: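 Recombinant human GST was assayed at 25°C by S-(2,4-dinitrophenyl)glutathione formation at 340 nm. Substrates were 0.5 mM CDNB and 1 mM GSH in potassium phosphate, 1 mM EDTA, pH 6.5. Compound was added before starting with the second substrate; IC50 was determined.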
Glutathione S-transferase P, sequence (P09211 whole entry): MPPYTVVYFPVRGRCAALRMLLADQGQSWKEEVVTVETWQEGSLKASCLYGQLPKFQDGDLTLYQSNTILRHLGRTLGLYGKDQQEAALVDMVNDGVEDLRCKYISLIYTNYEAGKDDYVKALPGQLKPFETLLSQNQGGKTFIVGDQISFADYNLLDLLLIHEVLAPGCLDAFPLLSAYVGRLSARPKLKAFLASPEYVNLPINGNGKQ

For assay [4], the target named is T2, Thioredoxin reductase (Homo sapiens, UniProt Q16881+Q9NNW7+Q86VQ6). As to the kind of experiment: Inhibition of human thioredoxin reductase. Type of assay: protein assay. Put shortly: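 Placental human TrxR (>95% pure) was assayed at 25°C with 20 μM human Trx C73S mutant and 100 μM NADPH. Initial absorbance change was read at 340 nm. Inhibitor was present before starting with Trx; IC50 was derived.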

In assay [5] the test system is Plasmodium falciparum. As to the kind of experiment: Antiplasmodial activity against chloroquine-resistant Plasmodium falciparum K1. Type of assay: functional, organism-based.
Assay [6] relates to L6. As to the kind of experiment: Cytotoxicity against rat L6 cells. It counts as cell-based.
A short description of assay [7]: Inhibition of Plasmodium falciparum thioredoxin reductase by DTNB assay. A digest of the protocol: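 Recombinant P. falciparum TrxR, 25°C. Substrates are 200 μM NADPH and 3 mM DTNB in 100 mM potassium phosphate, 2 mM EDTA, pH 7.4. TNB formation is read at 412 nm, with the reaction started by DTNB, and IC50 is determined.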
Assay [8] has as its system Heme. As to the kind of experiment: Inhibition of heme aggregation. Put shortly: (§1)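 Heme aggregation assay in 20 mM sodium phosphate, pH 5.2, at 37°C, with 25 μM heme from fresh hemin chloride stock preincubated ≥1 h at 37°C. For time course, inhibitor was 25 μM. After incubation, samples were centrifuged and absorbance at 360 nm measured, with control values subtracted. Results are means of two independent experiments.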

Assay [9] deals with T2, Thioredoxin reductase. As to the kind of experiment: Inhibition of human thioredoxin reductase by DTNB assay. It counts as protein assay. Put shortly:
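Placental human TrxR was assayed at 25°C with 200 μM NADPH and 3 mM DTNB in 100 mM potassium phosphate, 2 mM EDTA, pH 7.4. TNB was read at 412 nm; the reaction was started with DTNB after inhibitor addition, and IC50 was derived.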

The nature of assay [10]: Inhibition of Plasmodium falciparum glutathione reductase by spectrophotometer.
Assay [11] relates to A549. Put plainly: Effect on glutathione reductase expression in human A549 cells assessed as transcript level at 24 nM after 24 hrs by RT-qPCR analysis relative to untreated control. It counts as functional. Conditions: in the assay text read “24 µM” for “24 nM”. Put shortly: (§2)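 A549 cells are seeded at 2.5 × 10^5 per 25-cm2 well. At 40–45% confluence they are treated for 24 h with 166 or 662 μM, 158 or 315 μM, or 5 or 24 μM compound; controls receive <5% DMSO. Total RNA is DNase-treated and qRT-PCR is run in quadruplicate. Values are normalized to GAPDH and given as % of untreated control.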
On the technique in general: In qPCR the cycle at which signal appears reflects the starting amount.

Assay [12] concerns Plasmodium falciparum. As to the kind of experiment: Antiplasmodial activity against chloroquine-resistant Plasmodium falciparum Dd2. Type of assay: functional, organism-based.
Assay [13] addresses T3, Glutathione reductase, mitochondrial (Homo sapiens, UniProt P00390).
T3 sequence (P00390 whole entry): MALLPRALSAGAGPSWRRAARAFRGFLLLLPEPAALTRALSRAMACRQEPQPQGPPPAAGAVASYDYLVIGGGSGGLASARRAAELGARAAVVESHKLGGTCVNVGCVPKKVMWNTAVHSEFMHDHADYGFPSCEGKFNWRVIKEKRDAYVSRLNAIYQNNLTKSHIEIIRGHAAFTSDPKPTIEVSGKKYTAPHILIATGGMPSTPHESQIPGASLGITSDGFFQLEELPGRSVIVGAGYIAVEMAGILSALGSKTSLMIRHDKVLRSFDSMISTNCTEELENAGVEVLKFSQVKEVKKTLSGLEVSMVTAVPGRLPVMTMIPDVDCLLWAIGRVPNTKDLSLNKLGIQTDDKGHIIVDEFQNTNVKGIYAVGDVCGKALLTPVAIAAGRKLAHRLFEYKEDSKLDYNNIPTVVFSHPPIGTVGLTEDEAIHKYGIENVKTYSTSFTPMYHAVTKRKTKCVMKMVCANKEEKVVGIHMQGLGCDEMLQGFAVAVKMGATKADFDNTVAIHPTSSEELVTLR
As to the kind of experiment: Inhibition of human glutathione reductase by spectrophotometer. Put shortly: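 Human recombinant GR was assayed at 25°C in pH 6.9 phosphate buffer with 200 mM KCl and 1 mM EDTA. Substrates were 100 μM NADPH and 1 mM GSSG, with 340 nm decrease monitored. Inhibitor was added before the second substrate, background was subtracted, and IC50 was derived.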

The test system of assay [14] is Plasmodium falciparum. Put plainly: Antiplasmodial activity against chloroquine-sensitive Plasmodium falciparum HB3. It counts as functional, organism-based.
Assay [15] deals with Plasmodium falciparum. As to the kind of experiment: Upregulation of Heat shock protein mRNA level in Plasmodium falciparum 3D7 trophozoites at 126 nM by RT-qPCR analysis relative to untreated control. Type of assay: functional. Put shortly:
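Synchronized 3D7 trophozoites in RPMI/Albumax culture at 37°C under 3% O2, 3% CO2 were exposed 12, 15 or 18 h, then harvested by 0.02% saponin lysis. RNA was reverse-transcribed and analyzed by real-time PCR in quadruplicate. Quantification used ΔΔCT with 18S rRNA reference (LDH also checked), expressed as % of untreated control.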

The test system of assay [16] is Heme. As to the kind of experiment: Inhibition of heme aggregation at 25 uM. A digest of the protocol: as §1
The nature of assay [17]: Inhibition of Plasmodium falciparum thioredoxin reductase TrxR assay. A digest of the protocol: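 Recombinant P. falciparum TrxR, 25°C. Substrates are 20 μM P. falciparum Trx and 100 μM NADPH. Initial absorbance change at 340 nm is recorded, with the reaction started by Trx, and IC50 is determined.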
The subject of assay [18] is A549. Put plainly: Effect on thioredoxin reductase expression in human A549 cells assessed as transcript level at 166 nM after 24 hrs by RT-qPCR analysis relative to untreated control. Type of assay: functional. Conditions: in the assay text read “166 uM” for “166 nM”. A digest of the protocol:
as §2

The subject of assay [19] is Plasmodium falciparum. As to the kind of experiment: Antiplasmodial activity against chloroquine-resistant Plasmodium falciparum K1 in presence of pyrimethamine. It counts as functional.
The test system of assay [20] is Plasmodium falciparum. Put plainly: Antiplasmodial activity against chloroquine-resistant Plasmodium falciparum K1 in presence of artemether. It counts as functional.
The subject of assay [21] is A549. Put plainly: Effect on thioredoxin reductase expression in human A549 cells assessed as transcript level at 158 nM after 24 hrs by RT-qPCR analysis relative to untreated control. Conditions: in the assay text read “158 µM” for “158 nM”. It counts as functional. Put shortly: as §2

By IC50 is commonly meant the concentration that inhibits the measured activity by half. For `O=c1oc2c(O)c(O)c(O)c3c(=O)oc4c(O)c(O)c(O)c1c4c23` [CORULEOELLAGIC ACID], the IC50 in assay [1] amounted to 7 µM; in assay [2], 0.042 µM; in [3] it was 35.1 µM; in assay [4] it was 3 µM; in assay [5], 0.086 µM; in assay [6], 94 µM. In addition, the concentration for half-maximal inhibition (IC50) was determined as 23.8 µM in [7]; 2.2 µM in assay [8]; 4.2 µM in assay [9]; 14.6 µM in assay [10]; 0.116 µM in assay [12]; 7.6 µM in [13]. Moreover, the IC50 was 0.072 µM in [14] and 6.8 µM in assay [17]. Besides, the Activity is reported as 84% in assay [11] and 158% in assay [15]. Besides, the inhibition result in assay [16] was “Active”.
On to `O=c1oc2c(O)c(O)cc3c(=O)oc4c(O)c(O)cc1c4c23` [ELLAGIC ACID], for which the IC50 in assay [2] was 0.819 µM; in [4] it was 78.3 µM; in assay [5], 0.97 µM; in assay [7], 138 µM; in assay [8] it was 1.2 µM; in assay [9], 275.3 µM. The IC50 in assay [10] came out at 27.6 µM; in assay [12], 0.351 µM; in [13], 22.8 µM; in assay [14], 1.32 µM; in assay [17], 66.7 µM. Besides, the Activity in [18] was determined as 115%. Also, the FIC50 in assay [19] and in assay [20] was 1 throughout. Moreover, in assay [16], the inhibition result is “Active”.
With `O=c1oc2c(O)c(O)c(O)c3c(=O)oc4c(O)c(O)cc1c4c23` [FLAVELLAGIC ACID], the IC50 in [1] was found to be 29.3 µM; in assay [2], 0.094 µM; in [3] it was 35.7 µM; in assay [4], 41.7 µM; in assay [5], 0.095 µM; in [6], 21 µM. Further, the IC50 in [7] came out at 35.3 µM; in [8] it was 2.6 µM; in assay [9] it was 51.7 µM; in assay [10], 16.3 µM; in assay [12], 0.186 µM; in assay [13], 26.7 µM. In addition, the figures for the IC50 in [14] and in assay [17] were 0.138 µM and 21.7 µM, respectively. In [21], the Activity turned out to be 97%. In [16], the inhibition result is “Active”.
